In ChEMBL document CHEMBL1140862, “Berberine analogues as a novel class of the low-density-lipoprotein receptor up-regulators: synthesis, structure-activity relationships, and cholesterol-lowering efficacy” (J Med Chem, 2009):
Active and inactive are the calls of the source. The rule behind the calls is not given here.

Tests used:
[1] = test system: HepG2; assay: Induction of LDLR mRNA expression in human HepG2 cells after 12 hrs by RT-PCR assay relative to untreated control; assay type: functional
How it was run: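 HepG2 cells kept in RPMI-1640 with 10% FBS, moved 24 h before dosing to 10% LPDS, then at ~80% confluence to RPMI-1640 with 0.5% LPDS plus compound (5.0 µg/mL in table; concentrations as indicated in figure), 12 h, 37 °C. Total RNA reverse-transcribed, TaqMan real-time PCR, comparative CT method with GAPDH reference; fold of untreated cells (=1); mean of three experiments.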

[2] = test system: HepG2; assay: Induction of LDLR protein expression in human HepG2 cells at 10 ug/mL after 12 hrs by flow cytometry; assay type: functional, cell-based
How it was run: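 HepG2 cells in LPDS medium treated 12 h with 10 µg/mL compound, detached, fixed in 2% paraformaldehyde at 4 °C overnight, blocked, stained on ice 1 h with rabbit polyclonal anti-LDLR (1:25), then FITC goat anti-rabbit IgG (1:50) 30 min; normal rabbit IgG background control; cell-surface fluorescence by flow cytometry.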

[3] = test system: Rattus norvegicus; assay: Reduction of blood cholesterol level in hyperlipidemic Sprague-Dawley rat at 100 mg/kg, po daily twice for 30 days relative to control; assay type: functional; design: scale not given: the % may be the effect or the level left
How it was run: (§1)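 Male Sprague-Dawley rats on HFHC diet 8 weeks, then saline suspension by gavage at 100 (mg/kg)/day, twice daily, 30 days (n = 8; untreated HFHC n = 6; normal-diet controls). Fasted tail-snip blood at end point; total cholesterol and LDL-c by commercial kits; percent reduction versus untreated HFHC control; mean ± SEM.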

[4] = test system: Rattus norvegicus; assay: Reduction of blood low density lipoprotein cholesterol level in hyperlipidemic Sprague-Dawley rat at 100 mg/kg, po daily twice for 30 days relative to control; assay type: functional; design: scale not given: the % may be the effect or the level left; how it was run: as §1
[5] = test system: Rattus norvegicus; assay: Reduction of blood cholesterol level in hyperlipidemic Sprague-Dawley rat at 100 mg/kg, po daily twice; assay type: functional, organism-based; design: dose 100 mg/kg; conditions: TDE = time-dependent effect
[6] = test system: Rattus norvegicus; assay: Reduction of blood low density lipoprotein cholesterol level in hyperlipidemic Sprague-Dawley rat at 100 mg/kg, po daily twice; assay type: functional, organism-based; design: dose 100 mg/kg; conditions: TDE = time-dependent effect
[7] = test system: Rattus norvegicus; assay: Induction of LDLR mRNA expression in hyperlipidemic Sprague-Dawley rat liver at 100 mg/kg, po daily twice for 30 days by RT-PCR relative to control; assay type: functional
How it was run: (§2)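 Male Sprague-Dawley rats (180 ± 10 g) fed HFHC diet (2% cholesterol, 10% yolk powder, 15% lard, 0.2% sodium cholate) 8 weeks, then gavaged with compound suspended in saline, 100 (mg/kg)/day, twice daily, 30 days (n = 8; untreated n = 6). Liver RNA, TaqMan real-time RT-PCR, comparative CT with GAPDH; fold of untreated HFHC control.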

[8] = test system: Rattus norvegicus; assay: Induction of HMG-CoA reductase mRNA expression in hyperlipidemic Sprague-Dawley rat liver at 100 mg/kg, po daily twice for 30 days by RT-PCR; assay type: functional, organism-based; design: dose 100 mg/kg; how it was run: as §2
[9] = test system: Rattus norvegicus; assay: Toxicity in hyperlipidemic Sprague-Dawley rat assessed as weight loss at 100 mg/kg, po daily twice for 30 days; assay type: organism-based; design: dose 100 mg/kg, route oral; conditions: in vivo, 720 h
How it was run: (§3)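 Hyperlipidemic Sprague-Dawley rats (HFHC diet 8 weeks) gavaged with saline suspension, 100 (mg/kg)/day twice daily, 30 days. Body weight and food intake monitored; fasted blood before and after treatment assayed with commercial kits for AST, ALT, BUN and creatinine; mean and sd.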

[10] = test system: Rattus norvegicus; assay: Toxicity in hyperlipidemic Sprague-Dawley rat assessed as food intake reduction at 100 mg/kg, po daily twice for 30 days; assay type: organism-based; design: dose 100 mg/kg, route oral; conditions: in vivo, 720 h; how it was run: as §3
[11] = test system: Rattus norvegicus; assay: Toxicity in hyperlipidemic Sprague-Dawley rat assessed as liver and kidney function abnormalities at 100 mg/kg, po daily twice for 30 days; assay type: organism-based; design: dose 100 mg/kg, route oral; conditions: in vivo, 720 h; how it was run: as §3
[12] = test system: Rattus norvegicus; assay: Reduction of blood cholesterol level in hyperlipidemic Sprague-Dawley rat at 100 mg/kg, po daily twice for 17 days relative to control; assay type: functional; design: scale not given: the % may be the effect or the level left
How it was run: (§4)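 Hyperlipidemic Sprague-Dawley rats (HFHC diet 8 weeks) untreated (n = 6) or gavaged twice daily with saline suspension at 100 or 300 (mg/kg)/day (n = 8 each) for 17 days; fasted tail-snip blood at end point; total cholesterol and LDL-c by commercial kits, relative to untreated control.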

[13] = test system: Rattus norvegicus; assay: Reduction of blood low density lipoprotein cholesterol level in hyperlipidemic Sprague-Dawley rat at 100 mg/kg, po daily twice for 17 days relative to control; assay type: functional; design: scale not given: the % may be the effect or the level left; how it was run: as §4
[14] = test system: Rattus norvegicus; assay: Reduction of blood cholesterol level in hyperlipidemic Sprague-Dawley rat at 300 mg/kg, po daily twice for 17 days relative to control; assay type: functional; design: scale not given: the % may be the effect or the level left; how it was run: as §4
[15] = test system: Rattus norvegicus; assay: Reduction of blood low density lipoprotein cholesterol level in hyperlipidemic Sprague-Dawley rat at 300 mg/kg, po daily twice for 17 days relative to control; assay type: functional; design: scale not given: the % may be the effect or the level left; how it was run: as §4
[16] = test system: Rattus norvegicus; assay: Induction of LDLR mRNA expression in hyperlipidemic Sprague-Dawley rat liver at 100 mg/kg, po daily twice for 17 days by RT-PCR relative to control; assay type: functional, organism-based; design: dose 100 mg/kg
How it was run: (§5)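 Hyperlipidemic male Sprague-Dawley rats (HFHC diet 8 weeks) untreated (n = 6) or gavaged twice daily with saline suspension at 100 or 300 (mg/kg)/day (n = 8 each) for 17 days. Liver total RNA, real-time RT-PCR for LDLR, GAPDH-normalized, fold of HFHC group (=1); mean ± SE, one-way ANOVA.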

[17] = test system: Rattus norvegicus; assay: Induction of LDLR mRNA expression in hyperlipidemic Sprague-Dawley rat liver at 300 mg/kg, po daily twice for 17 days by RT-PCR relative to control; assay type: functional; how it was run: as §5
[18] = test system: Mus musculus; assay: Reduction of blood cholesterol level in hyperlipidemic C57BL/6J mouse at 100 mg/kg, po daily twice for 21 days relative to control; assay type: functional; design: scale not given: the % may be the effect or the level left
How it was run: (§6)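 Male C57BL/6J mice fed HFHC diet 8 weeks, then gavaged twice daily (0.2 mL saline suspension) at 100 (mg/kg)/day for 21 days (n = 8; untreated n = 6). Fasted tail-snip blood; total cholesterol and LDL-c by commercial kits relative to untreated control.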

[19] = test system: Mus musculus; assay: Reduction of blood low density lipoprotein cholesterol level in hyperlipidemic C57BL/6J mouse at 100 mg/kg, po daily twice for 21 days relative to control; assay type: functional; design: scale not given: the % may be the effect or the level left; how it was run: as §6
[20] = test system: Mus musculus; assay: Induction of LDLR mRNA expression in hyperlipidemic C57BL/6J mouse liver at 100 mg/kg, po daily twice for 21 days by RT-PCR relative to control; assay type: functional
How it was run: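 Male C57BL/6J mice (21 ± 2 g) fed HFHC diet 8 weeks, then gavaged twice daily with saline suspension at 100 (mg/kg)/day for 21 days (n = 8; untreated n = 6). Liver LDLR mRNA by TaqMan real-time RT-PCR, comparative CT with GAPDH, relative to untreated control.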

[21] = test system: Mus musculus; assay: Acute toxicity in po dosed Kunming mouse after 14 days; assay type: organism-based; conditions: in vivo, 336 h
How it was run: (§7)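 Male Kunming mice (19 ± 1 g), six per group, given a single oral dose of saline (control) or compound at 250, 1000 or 5000 mg/kg. Animals weighed daily and monitored 14 days. Then sacrificed; liver, kidney, heart, lung, brain and colon fixed in 10% formaldehyde at room temperature and examined by H&E histology.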

[22] = test system: Mus musculus; assay: Acute toxicity in Kunming mouse assessed as change in body weight at 250 mg/kg, po; assay type: organism-based; design: dose 250 mg/kg, route oral; conditions: in vivo; how it was run: as §7
[23] = test system: Mus musculus; assay: Acute toxicity in Kunming mouse assessed as change in body weight at 1000 mg/kg, po; assay type: organism-based; design: dose 1000 mg/kg, route oral; conditions: in vivo; how it was run: as §7
[24] = test system: Mus musculus; assay: Acute toxicity in Kunming mouse assessed as liver damage upto 5000 mg/kg, po after 14 days by hematoxylin and eosin staining; assay type: organism-based; design: dose 5000 mg/kg, route oral; conditions: in vivo, 336 h; how it was run: as §7
[25] = test system: Mus musculus; assay: Acute toxicity in Kunming mouse assessed as kidney damage upto 5000 mg/kg, po after 14 days by hematoxylin and eosin staining; assay type: organism-based; design: dose 5000 mg/kg, route oral; conditions: in vivo, 336 h; how it was run: as §7
[26] = test system: Mus musculus; assay: Acute toxicity in Kunming mouse assessed as heart damage upto 5000 mg/kg, po after 14 days by hematoxylin and eosin staining; assay type: organism-based; design: dose 5000 mg/kg, route oral; conditions: in vivo, 336 h; how it was run: as §7
[27] = test system: Mus musculus; assay: Acute toxicity in po dosed Kunming mouse assessed as lung damage upto 5000 mg/kg, po after 14 days by hematoxylin and eosin staining; assay type: organism-based; design: dose 5000 mg/kg, route oral; conditions: in vivo, 336 h; how it was run: as §7
[28] = test system: Mus musculus; assay: Acute toxicity in Kunming mouse assessed as brain damage upto 5000 mg/kg, po after 14 days by hematoxylin and eosin staining; assay type: organism-based; design: dose 5000 mg/kg, route oral; conditions: in vivo, 336 h; how it was run: as §7
[29] = test system: Mus musculus; assay: Acute toxicity in Kunming mouse assessed as colon damage upto 5000 mg/kg, po after 14 days by hematoxylin and eosin staining; assay type: organism-based; design: dose 5000 mg/kg, route oral; conditions: in vivo, 336 h; how it was run: as §7

**Q.** For `COc1cc2cc3[n+](cc2cc1OC)CCc1cc2c(cc1-3)OCO2.[Cl-]` [PSEUDOBERBERINE], which “fold change (FC)” value [1] is on record?
**A.** Its value is 3.5.

**Q.** What about the Activity [2] of the same molecule?
**A.** Its Activity is “Active”.

**Q.** What about the Activity [3] of the same molecule?
**A.** The Activity was 42.6%.

**Q.** What about the Activity [4] of the same molecule?
**A.** Its Activity is 49.4%.

**Q.** And the Activity [5]?
**A.** Its Activity is “tde”.

**Q.** And the Activity [6]?
**A.** Its Activity is “tde”.

**Q.** And the “fold change (FC)” value [7]?
**A.** Its value is 2.9.

**Q.** And the Activity [8]?
**A.** The Activity was “inactive”.

**Q.** What about the Activity [9] of the same molecule?
**A.** Its Activity is “Non-toxic”.

**Q.** What about the Activity [10] of the same molecule?
**A.** The Activity was “Non-toxic”.

**Q.** And the Activity [11]?
**A.** The Activity was “Non-toxic”.

**Q.** What about the Activity [12] of the same molecule?
**A.** Its Activity is 28.5%.

**Q.** And the Activity [13]?
**A.** Its Activity is 31%.

**Q.** What about the Activity [14] of the same molecule?
**A.** Its Activity is 46.3%.

**Q.** And the Activity [15]?
**A.** Its Activity is 53.6%.

**Q.** And the Activity [16]?
**A.** The Activity was “Active”.

**Q.** And the “fold change (FC)” value [17]?
**A.** The value was 4.8.

**Q.** What about the Activity [18] of the same molecule?
**A.** The Activity was 29.7%.

**Q.** What about the Activity [19] of the same molecule?
**A.** Its Activity is 39%.

**Q.** What about the “fold change (FC)” value [20] of the same molecule?
**A.** Its value is 3.2.

**Q.** What about the Activity [21] of the same molecule?
**A.** Its Activity is “Non-toxic”.

**Q.** And the Activity [22]?
**A.** Its Activity is “Non-toxic”.

**Q.** And the Activity [23]?
**A.** The Activity was “Non-toxic”.

**Q.** What about the Activity [24] of the same molecule?
**A.** The Activity was “Non-toxic”.

**Q.** And the Activity [25]?
**A.** The Activity was “Non-toxic”.

**Q.** What about the Activity [26] of the same molecule?
**A.** Its Activity is “Non-toxic”.

**Q.** And the Activity [27]?
**A.** Its Activity is “Non-toxic”.

**Q.** And the Activity [28]?
**A.** Its Activity is “Non-toxic”.

**Q.** And the Activity [29]?
**A.** The Activity was “Non-toxic”.
